# Activity calls are given as the source filed them. The rule behind the calls is not given here.
# What was measured:
# [1] = system: SK-MEL-28; experiment: Cytotoxicity against human SK-MEL-28 cells assessed as cellular growth at 10 uM; assay type: functional
# How it was run: (§1)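 Single-dose screen run by the NCI across its 60-human-tumour-cell-line panel; growth recorded for each cell line.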
# [2] = system: SK-MEL-5; experiment: Cytotoxicity against human SK-MEL-5 cells assessed as cellular growth at 10 uM; assay type: functional
# [3] = system: UACC-62; experiment: Cytotoxicity against human UACC62 cells assessed as cellular growth at 10 uM; assay type: functional
# [4] = system: IGROV-1; experiment: Cytotoxicity against human IGROV1 cells assessed as cellular growth at 10 uM; assay type: functional; how it was run: as §1
# [5] = system: OVCAR-3; experiment: Cytotoxicity against human OVCAR3 cells assessed as cellular growth at 10 uM; assay type: functional; how it was run: as §1
# [6] = system: OVCAR-4; experiment: Cytotoxicity against human OVCAR4 cells assessed as cellular growth at 10 uM; assay type: functional; how it was run: as §1
# [7] = system: OVCAR-5; experiment: Cytotoxicity against human OVCAR5 cells assessed as cellular growth at 10 uM; assay type: functional; how it was run: as §1
# [8] = system: NCI/ADR-RES; experiment: Cytotoxicity against human NCI/ADR-RES cells assessed as cellular growth at 10 uM; assay type: functional; how it was run: as §1
# [9] = system: 786-0; experiment: Cytotoxicity against human 786-0 cells assessed as cellular growth at 10 uM; assay type: functional; how it was run: as §1
# [10] = system: A498; experiment: Cytotoxicity against human A498 cells assessed as cellular growth at 10 uM; assay type: functional; how it was run: as §1
# [11] = system: ACHN; experiment: Cytotoxicity against human ACHN cells assessed as cellular growth at 10 uM; assay type: functional; how it was run: as §1
# [12] = system: SN12C; experiment: Cytotoxicity against human SN12C cells assessed as cellular growth at 10 uM; assay type: functional
# [13] = system: TK-10; experiment: Cytotoxicity against human TK10 cells assessed as cellular growth at 10 uM; assay type: functional
# [14] = system: UO-31; experiment: Cytotoxicity against human UO31 cells assessed as cellular growth at 10 uM; assay type: functional
# [15] = system: DU-145; experiment: Cytotoxicity against human DU145 cells assessed as cellular growth at 10 uM; assay type: functional; how it was run: as §1
# [16] = system: MCF7; experiment: Cytotoxicity against human MCF7 cells assessed as cellular growth at 10 uM; assay type: functional; how it was run: as §1
# [17] = system: MDA-MB-231; experiment: Cytotoxicity against human MDA-MB-231 cells assessed as cellular growth at 10 uM; assay type: functional; how it was run: as §1
# [18] = Cytotoxicity against human Hs 578T cells assessed as cellular growth at 10 uM; assay type: functional; how it was run: as §1
# [19] = system: BT-549; experiment: Cytotoxicity against human BT549 cells assessed as cellular growth at 10 uM; assay type: functional; how it was run: as §1
# [20] = system: MDA-MB-468; experiment: Cytotoxicity against human MDA-MB-468 cells assessed as cellular growth at 10 uM; assay type: functional; how it was run: as §1
# [21] = system: PC-3; experiment: Cytotoxicity against human PC3 cells after 48 hrs by SRB assay; assay type: functional, cell-based; settings: PC-3, 48 h
# How it was run: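 PC-3 cells grown in RPMI1640 with 10% FBS at 37 °C, 5% CO₂. Seeded in medium with 5% FBS; after 24 h, one plate fixed with 10% TCA as T₀. Compound or 0.1% DMSO vehicle added for 48 h, then TCA fixation and 0.4% SRB in 1% acetic acid. Dye solubilized in 10 mM Trizma base, absorbance read at 515 nm. IC50 is the concentration giving 50% reduction of the protein gain in controls.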
# [22] = system: CCRF-CEM; experiment: Cytotoxicity against human CCRF-CEM cells assessed as cellular growth at 10 uM; assay type: functional; how it was run: as §1
# [23] = biological target: Telomerase reverse transcriptase (Homo sapiens) (UniProt O14746); experiment: Inhibition of telomerase activity in human H1299 cell free extract at 10 uM by modified TRAP assay
# Chain of Telomerase reverse transcriptase (Homo sapiens) (O14746 whole entry): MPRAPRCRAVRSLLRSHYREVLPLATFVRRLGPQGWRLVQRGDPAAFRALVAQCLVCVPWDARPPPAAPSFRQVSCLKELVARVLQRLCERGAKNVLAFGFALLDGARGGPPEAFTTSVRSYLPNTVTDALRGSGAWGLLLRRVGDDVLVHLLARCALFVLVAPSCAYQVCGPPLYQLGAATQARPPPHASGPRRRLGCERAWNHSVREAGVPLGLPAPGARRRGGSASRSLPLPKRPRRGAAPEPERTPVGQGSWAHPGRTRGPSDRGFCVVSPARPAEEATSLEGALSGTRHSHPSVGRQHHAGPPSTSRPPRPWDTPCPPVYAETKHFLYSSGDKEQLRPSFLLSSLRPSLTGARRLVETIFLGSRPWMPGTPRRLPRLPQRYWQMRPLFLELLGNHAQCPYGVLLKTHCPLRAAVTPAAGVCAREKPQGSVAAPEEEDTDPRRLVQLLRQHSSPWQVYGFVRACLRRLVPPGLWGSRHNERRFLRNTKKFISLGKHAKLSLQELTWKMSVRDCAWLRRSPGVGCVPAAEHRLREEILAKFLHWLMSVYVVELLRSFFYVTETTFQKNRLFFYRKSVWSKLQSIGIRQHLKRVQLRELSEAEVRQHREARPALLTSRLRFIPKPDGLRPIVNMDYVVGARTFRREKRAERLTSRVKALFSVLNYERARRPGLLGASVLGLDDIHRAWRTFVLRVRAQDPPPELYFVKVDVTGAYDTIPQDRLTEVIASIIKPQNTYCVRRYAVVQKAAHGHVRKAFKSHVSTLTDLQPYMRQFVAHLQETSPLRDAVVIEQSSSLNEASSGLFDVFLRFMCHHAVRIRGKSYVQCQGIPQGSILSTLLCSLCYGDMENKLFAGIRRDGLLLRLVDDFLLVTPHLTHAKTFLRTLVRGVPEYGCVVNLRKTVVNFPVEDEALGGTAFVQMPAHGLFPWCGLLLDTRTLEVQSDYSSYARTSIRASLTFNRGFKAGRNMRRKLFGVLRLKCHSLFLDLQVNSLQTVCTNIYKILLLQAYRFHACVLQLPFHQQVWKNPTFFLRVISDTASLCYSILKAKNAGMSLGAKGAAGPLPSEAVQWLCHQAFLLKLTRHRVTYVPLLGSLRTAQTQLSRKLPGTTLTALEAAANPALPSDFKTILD
# How it was run: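 TRAP assay using total cell lysate from H1299 lung cancer cells as the telomerase source, with protein measured against BSA standards. Compounds tested at 10 µM. Controls were lysate without inhibitor (positive) and RNase A-treated extract without inhibitor (negative).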
# [24] = system: HL-60(TB); experiment: Cytotoxicity against human HL-60(TB) cells assessed as cellular growth at 10 uM; assay type: functional; how it was run: as §1
# [25] = system: MOLT-4; experiment: Cytotoxicity against human MOLT4 cells assessed as cellular growth at 10 uM; assay type: functional; how it was run: as §1
# [26] = system: SR; experiment: Cytotoxicity against human SR cells assessed as cellular growth at 10 uM; assay type: functional
# [27] = system: EKVX; experiment: Cytotoxicity against human EKVX cells assessed as cellular growth at 10 uM; assay type: functional; how it was run: as §1
# [28] = system: HOP-62; experiment: Cytotoxicity against human HOP62 cells assessed as cellular growth at 10 uM; assay type: functional; how it was run: as §1
# [29] = system: HOP-92; experiment: Cytotoxicity against human HOP92 cells assessed as cellular growth at 10 uM; assay type: functional; how it was run: as §1
# [30] = system: NCI-H226; experiment: Cytotoxicity against human NCI-H226 cells assessed as cellular growth at 10 uM; assay type: functional; how it was run: as §1
# [31] = system: NCI-H23; experiment: Cytotoxicity against human NCI-H23 cells assessed as cellular growth at 10 uM; assay type: functional; how it was run: as §1
# [32] = system: NCI-H322M; experiment: Cytotoxicity against human NCI-H322M cells assessed as cellular growth at 10 uM; assay type: functional; how it was run: as §1
# [33] = system: NCI-H460; experiment: Cytotoxicity against human NCI-H460 cells assessed as cellular growth at 10 uM; assay type: functional; how it was run: as §1
# [34] = system: NCI-H522; experiment: Cytotoxicity against human NCI-H522 cells assessed as cellular growth at 10 uM; assay type: functional; how it was run: as §1
# [35] = system: HCC 2998; experiment: Cytotoxicity against human HCC2998 cells assessed as cellular growth at 10 uM; assay type: functional; how it was run: as §1
# [36] = system: HCT-116; experiment: Cytotoxicity against human HCT116 cells assessed as cellular growth at 10 uM; assay type: functional; how it was run: as §1
# [37] = system: HCT-15; experiment: Cytotoxicity against human HCT15 cells assessed as cellular growth at 10 uM; assay type: functional; how it was run: as §1
# [38] = system: HT-29; experiment: Cytotoxicity against human HT-29 cells assessed as cellular growth at 10 uM; assay type: functional; how it was run: as §1
# [39] = system: KM12; experiment: Cytotoxicity against human KM12 cells assessed as cellular growth at 10 uM; assay type: functional; how it was run: as §1
# [40] = system: SW-620; experiment: Cytotoxicity against human SW620 cells assessed as cellular growth at 10 uM; assay type: functional
# [41] = system: SF-268; experiment: Cytotoxicity against human SF268 cells assessed as cellular growth at 10 uM; assay type: functional; how it was run: as §1
# [42] = system: SF-295; experiment: Cytotoxicity against human SF295 cells assessed as cellular growth at 10 uM; assay type: functional; how it was run: as §1
# [43] = system: SF-539; experiment: Cytotoxicity against human SF539 cells assessed as cellular growth at 10 uM; assay type: functional; how it was run: as §1
# [44] = system: SNB-19; experiment: Cytotoxicity against human SNB19 cells assessed as cellular growth at 10 uM; assay type: functional
# [45] = system: SNB-75; experiment: Cytotoxicity against human SNB75 cells assessed as cellular growth at 10 uM; assay type: functional
# [46] = system: U-251; experiment: Cytotoxicity against human U251 cells assessed as cellular growth at 10 uM; assay type: functional
# [47] = system: LOX IMVI; experiment: Cytotoxicity against human LOXIMVI cells assessed as cellular growth at 10 uM; assay type: functional; how it was run: as §1
# [48] = system: Malme-3M; experiment: Cytotoxicity against human MALME-3M cells assessed as cellular growth at 10 uM; assay type: functional; how it was run: as §1
# [49] = system: M14; experiment: Cytotoxicity against human M14 cells assessed as cellular growth at 10 uM; assay type: functional; how it was run: as §1
# [50] = system: MDA-MB-435; experiment: Cytotoxicity against human MDA-MB-435 cells assessed as cellular growth at 10 uM; assay type: functional; how it was run: as §1
# [51] = system: SK-MEL-2; experiment: Cytotoxicity against human SK-MEL-2 cells assessed as cellular growth at 10 uM; assay type: functional; how it was run: as §1
# [52] = Growth of human H1299 cells at 100 uM 48 hrs by MTT assay; settings: NCI-H1299, 48 h
# [53] = Growth of human H1299 cells at 1 uM after 48 hrs by MTT assay; settings: NCI-H1299, 48 h
# [54] = Growth of human H1299 cells at 10 uM after 48 hrs by MTT assay; settings: NCI-H1299, 48 h
# [55] = biological target: Telomerase reverse transcriptase (Homo sapiens) (UniProt O14746); experiment: Residual activity of human TERT in H1299 cells at 1 uM after 24 hrs by SEAP reporter gene assay
# [56] = biological target: Telomerase reverse transcriptase (Homo sapiens) (UniProt O14746); experiment: Residual activity of human TERT in H1299 cells at 10 uM after 24 hrs by SEAP reporter gene assay
# [57] = biological target: Telomerase reverse transcriptase (Homo sapiens) (UniProt O14746); experiment: Residual activity of human TERT in H1299 cells at 100 uM after 24 hrs by SEAP reporter gene assay
smiles,measurement,setting,value
O=C(CCl)Nc1ccc2c(c1NC(=O)Cc1ccccc1)C(=O)c1ccccc1C2=O,Activity,[1],88.68%
same,Activity,[2],51.32%
same,Activity,[3],59.67%
same,Activity,[4],41.03%
same,Activity,[5],86.38%
same,Activity,[6],80.4%
same,Activity,[7],119.04%
same,Activity,[8],86.87%
same,Activity,[9],97.26%
same,Activity,[10],91.79%
same,Activity,[11],79.64%
same,Activity,[12],79.93%
same,Activity,[13],120.81%
same,Activity,[14],58.19%
same,Activity,[15],85.83%
same,Activity,[16],51%
same,Activity,[17],82.04%
same,Activity,[18],66.65%
same,Activity,[19],79.78%
same,Activity,[20],51.02%
same,IC50,[21],> 20 µM
same,Activity,[22],33.97%
same,inhibition,[23],inactive
same,Activity,[24],41.36%
same,Activity,[25],11.4%
same,Activity,[26],-31.25%
same,Activity,[27],102.08%
same,Activity,[28],115.67%
same,Activity,[29],73.63%
same,Activity,[30],80.49%
same,Activity,[31],64.75%
same,Activity,[32],104.38%
same,Activity,[33],104.5%
same,Activity,[34],43.37%
same,Activity,[35],94.74%
same,Activity,[36],67.55%
same,Activity,[37],68.55%
same,Activity,[38],88.84%
same,Activity,[39],80.59%
same,Activity,[40],83.41%
same,Activity,[41],80.14%
same,Activity,[42],98.48%
same,Activity,[43],107.09%
same,Activity,[44],124.27%
same,Activity,[45],109.14%
same,Activity,[46],66.17%
same,Activity,[47],36.29%
same,Activity,[48],47.07%
same,Activity,[49],87.1%
same,Activity,[50],80.4%
same,Activity,[51],-6.49%
same,"growth, % of control at 100 µM",[52],3%
same,"growth, % of control at 1 µM",[53],81%
same,"growth, % of control at 10 µM",[54],5%
same,residual activity,[55],84%
same,residual activity,[56],9%
same,residual activity,[57],7%
Cc1ccc(C(=O)Nc2c(NC(=O)CN(C)CC3OCCO3)ccc3c2C(=O)c2ccccc2C3=O)cc1,IC50,[21],1.46 µM
same,inhibition,[23],inactive
same,"growth, % of control at 100 µM",[52],3%
same,"growth, % of control at 1 µM",[53],104%
same,"growth, % of control at 10 µM",[54],88%
same,residual activity,[55],100%
same,residual activity,[56],76%
same,residual activity,[57],10%
Nc1c(NC(=O)CCl)ccc2c1C(=O)c1ccccc1C2=O,IC50,[21],1.65 µM
same,inhibition,[23],inactive
same,"growth, % of control at 100 µM",[52],0%
same,"growth, % of control at 1 µM",[53],8%
same,"growth, % of control at 10 µM",[54],0%
same,residual activity,[55],15%
same,residual activity,[56],13%
same,residual activity,[57],13%
Cc1ccc(C(=O)Nc2c(NC(=O)CN3CCOCC3)ccc3c2C(=O)c2ccccc2C3=O)cc1,IC50,[21],> 20 µM
same,inhibition,[23],inactive
same,"growth, % of control at 100 µM",[52],15%
same,"growth, % of control at 1 µM",[53],81%
same,"growth, % of control at 10 µM",[54],56%
same,residual activity,[55],98%
same,residual activity,[56],54%
same,residual activity,[57],3%
O=C(CCl)Nc1ccc2c(c1NC(=O)c1ccco1)C(=O)c1ccccc1C2=O,IC50,[21],2.44 µM
same,inhibition,[23],inactive
same,"growth, % of control at 100 µM",[52],2%
same,"growth, % of control at 1 µM",[53],80%
same,"growth, % of control at 10 µM",[54],0%
same,residual activity,[55],84%
same,residual activity,[56],2%
same,residual activity,[57],2%

# From ChEMBL document CHEMBL1926565, “Synthesis, antiproliferative activities and telomerase inhibition evaluation of novel asymmetrical 1,2-disubstituted amidoanthraquinone derivatives” (Eur J Med Chem, 2012)
